ChEMBL document CHEMBL3526139, “Clinical pharmacokinetics, metabolism, and drug-drug interaction of carfilzomib” (Drug Metab Dispos, 2013)

What was measured:
[1] = clinical; conditions: human, plasma, po
[2] = clinical; conditions: human, plasma, po, 2 mg
[3] = clinical; conditions: human, in vivo, po
[4] = AUC(last) in solid tumor patient at 2 mg, po administered as single dose measured on day 7; conditions: human, plasma
[5] = clinical; conditions: human, plasma, po; remark: listed apart in the source
[6] = Tmax in solid tumor patient at 2 mg, po administered as single dose followed by co-treatment with 27 mg/m2, iv carfilzomib over 2 to 10 mins on days 1, 2, 8, 9, 15 and 16 of single 28-day cycle measured on day 16; assay type: ADME, organism-based; conditions: human, in vivo
In short: (§1)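 Oral midazolam 2 mg single dose on Day -7, then 2 mg given immediately after IV carfilzomib (27 mg/m2, 2–10 min infusion) on Days 1 and 16. Plasma sampled pre-dose and 5, 10, 30 min, 1–24 h post-midazolam. Midazolam measured by liquid-liquid extraction (methyl tert-butyl ether) and LC-MS/MS, range 0.100–100 ng/mL, d4-midazolam internal standard. Tmax derived noncompartmentally.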

[7] = clinical; conditions: human, plasma, po; remark: listed apart in the source
[8] = clinical; conditions: human, in vivo, po; remark: listed apart in the source
[9] = Half life in solid tumor patient at 2 mg, po administered as single dose followed by co-treatment with 27 mg/m2, iv carfilzomib over 2 to 10 mins on days 1, 2, 8, 9, 15 and 16 of single 28-day cycle measured on day 1; conditions: human, in vivo
[10] = AUC(infinity) in solid tumor patient at 2 mg, po administered as single dose measured on day 7; conditions: human, plasma
[11] = clinical; conditions: human, plasma, po; remark: listed apart in the source
[12] = clinical; conditions: human, in vivo, po; remark: listed apart in the source
[13] = clinical; conditions: human, plasma, po; remark: listed apart in the source
[14] = Tmax in solid tumor patient at 2 mg, po administered as single dose followed by co-treatment with 27 mg/m2, iv carfilzomib over 2 to 10 mins on days 1, 2, 8, 9, 15 and 16 of single 28-day cycle measured on day 1; assay type: ADME, organism-based; conditions: human, in vivo
In short: as §1

[15] = clinical; conditions: human, plasma, po; remark: listed apart in the source
[16] = Drug excretion in urine of human patient with relapsed and refractory hematological malignancies treated intravenously with carfilzomib on days 1, 2, 8, 9, 15 and 16 of 28-day cycle over 2 to 10 mins by LC-MS/MS analysis; assay type: ADME; conditions: in vivo, iv
[17] = test system: Homo sapiens; test: Ratio of compound AUC (infinity) to carfilzomib AUC (infinity) in human multiple myeloma patient with normal renal function treated with carfilzomib at 15 mg/m'2, iv on days 1, 2, 8, 9, 15 and 16 of 28-day cycle over 2 to 10 mins by LC-MS/MS analysis; assay type: ADME, organism-based; conditions: in vivo
[18] = target: Cytochrome P450 3A (Homo sapiens, UniProt P08684+P20815+Q9HB55+P24462); test: Inhibition of CYP3A in human liver microsomes treated with […] up to 30 uM by LC-MS/MS analysis; assay type: ADME
In short: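 Metabolites were tested for CYP3A inhibition in HLM at 0.04–30 µM, with or without a 30-min preincubation. Midazolam or testosterone substrate was used with a 5-min reaction and LC-MS/MS read-out.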

[19] = test system: Plasma; test: Drug level in plasma of human patient with relapsed and refractory hematological malignancies treated intravenously with carfilzomib on days 1, 2, 8, 9, 15 and 16 of 28-day cycle over 2 to 10 mins by LC-MS/MS analysis; assay type: ADME; conditions: iv
[20] = target: T1, CYP3A (Homo sapiens, UniProt P08684+P20815+P24462+Q9HB55); test: Inhibition of CYP3A in human liver microsomes treated with carfilzomib by LC-MS/MS analysis; assay type: ADME
[21] = target: T1, CYP3A; test: Time-dependent inhibition of CYP3A in human liver microsomes preincubated for 30 mins with carfilzomib by LC-MS/MS analysis; assay type: ADME; conditions: liver microsomes
In short: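 Pooled HLM (16 donors) given carfilzomib 0.01–10 µM in duplicate at 37°C with a 30-min preincubation before probe substrate was added. Substrate was set near Km (testosterone Km 100 µM; midazolam Km 3.8 µM). Protein was 0.1 mg/mL, or 0.05 mg/mL with midazolam. Metabolite formation was read by LC-MS/MS after 5 min and expressed relative to 0.5% acetonitrile controls to give IC50.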

Cc1ncc2n1-c1ccc(Cl)cc1C(c1ccccc1F)=NC2 [MIDAZOLAM]
AUC(0-inf) [1]: 51.5 ng·h/mL | AUC(0-t) at 12 h [2]: 42.5 ng·h/mL | half-life [3]: 5.5 h | AUC(0-t) [4]: 49.8 ng·h/mL | AUC(0-t) [5]: 47.3 ng·h/mL | Tmax [6]: 0.8 h | AUC(0-t) [7]: 48.4 ng·h/mL | Cmax [8]: 16 ng/mL | half-life [9]: 6.3 h | AUC(0-inf) [10]: 54.3 ng·h/mL | AUC(0-t) [11]: 40.3 ng·h/mL | Cmax [12]: 15.7 ng/mL | AUC(0-inf) [13]: 59.9 ng·h/mL | Tmax [14]: 0.7 h | AUC(0-t) [15]: 48.4 ng·h/mL

CC(C)CC(NC(=O)C(CCc1ccccc1)NC(=O)CN1CCOCC1)C(=O)O (stereo not drawn)
Drug excretion [16]: metabolite_detected | Ratio [17]: 0.11 | inhibition (INH) [18]: Not Active | Drug metabolism [19]: metabolite_detected

CC(C)CC(NC(=O)C(CCc1ccccc1)NC(=O)CN1CCOCC1)C(=O)NC(Cc1ccccc1)C(=O)NC(CC(C)C)C(=O)C(C)(O)CO (stereo not drawn)
IC50 [20]: > 30 µM | Drug excretion [16]: metabolite_detected | Ratio [17]: 0.28 | IC50 at 30 min [21]: 1.8 µM | Drug metabolism [19]: metabolite_detected

O=C(CN1CCOCC1)NC(CCc1ccccc1)C(=O)O (stereo not drawn)
Drug excretion [16]: metabolite_detected | Ratio [17]: 1.2 | inhibition (INH) [18]: Not Active | Drug metabolism [19]: metabolite_detected
